In experiment [1] the target is T1, DNA helicase/primase complex protein (Herpes simplex virus (type 1 / strain 17)) (UniProt P10236).
T1 sequence (whole entry): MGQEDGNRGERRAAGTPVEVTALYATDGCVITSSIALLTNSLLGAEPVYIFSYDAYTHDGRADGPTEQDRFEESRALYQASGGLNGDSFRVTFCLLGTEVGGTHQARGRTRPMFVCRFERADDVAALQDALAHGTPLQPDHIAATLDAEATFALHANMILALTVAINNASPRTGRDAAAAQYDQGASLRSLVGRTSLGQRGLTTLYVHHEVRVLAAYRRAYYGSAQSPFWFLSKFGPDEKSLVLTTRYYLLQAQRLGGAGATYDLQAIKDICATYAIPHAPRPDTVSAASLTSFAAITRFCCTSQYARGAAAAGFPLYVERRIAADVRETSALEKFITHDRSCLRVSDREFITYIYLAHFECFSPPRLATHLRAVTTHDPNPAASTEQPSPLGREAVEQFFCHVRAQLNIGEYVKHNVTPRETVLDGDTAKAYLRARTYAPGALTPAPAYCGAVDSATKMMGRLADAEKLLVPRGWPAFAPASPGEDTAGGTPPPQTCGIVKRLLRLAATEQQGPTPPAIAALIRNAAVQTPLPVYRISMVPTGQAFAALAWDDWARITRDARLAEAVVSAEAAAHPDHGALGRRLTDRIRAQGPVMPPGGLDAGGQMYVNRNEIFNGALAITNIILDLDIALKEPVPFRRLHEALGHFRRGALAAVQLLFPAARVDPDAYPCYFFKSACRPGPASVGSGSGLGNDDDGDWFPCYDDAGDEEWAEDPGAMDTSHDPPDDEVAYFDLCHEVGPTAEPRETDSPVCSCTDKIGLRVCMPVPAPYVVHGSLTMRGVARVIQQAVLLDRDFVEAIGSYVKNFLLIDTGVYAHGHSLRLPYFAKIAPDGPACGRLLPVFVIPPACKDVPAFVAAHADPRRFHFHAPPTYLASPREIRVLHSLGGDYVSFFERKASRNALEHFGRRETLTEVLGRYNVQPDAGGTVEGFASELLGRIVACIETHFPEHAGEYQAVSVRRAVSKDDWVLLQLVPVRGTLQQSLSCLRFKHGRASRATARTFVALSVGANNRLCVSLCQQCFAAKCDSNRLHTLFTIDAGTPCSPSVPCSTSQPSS
The experiment can be described thus: Inhibition against DNA-Dependent ATPase activity of HSV-1 helicase-primase in HSV-1-infected CV-1 cells. The format is cell-based. Details: concentration or dose not given beside the values. The settings on record: concentration not given here. The method, boiled down:
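Three-subunit helicase-primase purified from HSV1-infected CV-1 cells, 15 units. DNA-dependent NTPase run with 1 mM ATP and 2 μg activated DNA, compounds in 5% DMSO, 20 min at 34 °C. Orthophosphate read with acidic molybdate-malachite green at 650 nm. Done in duplicate, averaged over at least two independent experiments.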

Experiment [2] deals with T1, DNA helicase/primase complex protein (Herpes simplex virus (type 1 / strain 17)). Nature of the experiment: (§1) Inhibition against the primase activity of HSV-1 helicase-primase at a concentration 200 micro/mL. The settings on record: Human alphaherpesvirus 1.
The target of experiment [3] is T2, DNA helicase/primase complex protein (Herpes simplex virus (type 1 / strain 17), UniProt P10236).
T2 sequence (P10236 whole entry): T1 sequence (whole entry)
Nature of the experiment: (§2) Inhibition against Primase by coupled primase-DNA polymerase-I assay with the two subunit recombinant HSV-1 helicase primase. Details: species or system Human alphaherpesvirus 1. Summed up:
(§3)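 Two-subunit baculovirus enzyme (1 unit) coupled to 1 unit E. coli Klenow. Buffer: 50 mM Tris·HCl pH 8.7, 3.5 mM MgCl2, 10% glycerol, 100 μg/mL BSA. Inhibitors in DMSO at 0.5% final, screened at 200 μg/mL. Run 60 min at 34 °C; EDTA quench; polymer isolated on G50 and counted. Duplicates.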

In experiment [4] the test system is HeLa. The experiment can be described thus: Inhibition of HSV-1 DNA synthesis in virus-infected HeLa cells. The format is functional, cell-based. The settings on record: Homo sapiens. Summed up:
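HeLa cells (2 × 10^4/well) grown 24 h at 37 °C, infected with HSV1 KOS, adsorbed 90 min. Serial compound dilutions in DMEM/2% FCS added to duplicate wells for 24 h.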

In experiment [5] the test system is HeLa. Nature of the experiment: Inhibition of [3H]thymidine incorporation into the DNA of uninfected HeLa cells. The format is functional, cell-based. As to conditions: Homo sapiens. The method, boiled down: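 Uninfected HeLa cells (3 × 10^6/well) in DMEM/10% FCS grown 24 h, then given serial compound dilutions or DMSO in duplicate for a further 24 h at 37 °C. [3H]thymidine (1 μCi/mL) added for 3 h, followed by NaOH lysis, 5% TCA precipitation, filter collection and scintillation counting.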
On the technique in general: Incorporation of labelled thymidine or its analogues reports DNA synthesis.

Experiment [6] addresses DNA replication helicase (Human herpesvirus 1, UniProt P10189). Nature of the experiment: Inhibition against DNA-Dependent GTPase activity of two-subunit recombinant HSV-1 helicase-primase.
Experiment [7] addresses T1, DNA helicase/primase complex protein (Herpes simplex virus (type 1 / strain 17)). Described as §1. As to conditions: Human alphaherpesvirus 1. The format is functional.
Experiment [8] addresses T2, DNA helicase/primase complex protein. The experiment is described as §2. The format is functional, Human alphaherpesvirus 1. The method, boiled down:
as §3

pIC50: −log10 of the molar value.

Chain of DNA replication helicase (P10189 whole entry, looked up): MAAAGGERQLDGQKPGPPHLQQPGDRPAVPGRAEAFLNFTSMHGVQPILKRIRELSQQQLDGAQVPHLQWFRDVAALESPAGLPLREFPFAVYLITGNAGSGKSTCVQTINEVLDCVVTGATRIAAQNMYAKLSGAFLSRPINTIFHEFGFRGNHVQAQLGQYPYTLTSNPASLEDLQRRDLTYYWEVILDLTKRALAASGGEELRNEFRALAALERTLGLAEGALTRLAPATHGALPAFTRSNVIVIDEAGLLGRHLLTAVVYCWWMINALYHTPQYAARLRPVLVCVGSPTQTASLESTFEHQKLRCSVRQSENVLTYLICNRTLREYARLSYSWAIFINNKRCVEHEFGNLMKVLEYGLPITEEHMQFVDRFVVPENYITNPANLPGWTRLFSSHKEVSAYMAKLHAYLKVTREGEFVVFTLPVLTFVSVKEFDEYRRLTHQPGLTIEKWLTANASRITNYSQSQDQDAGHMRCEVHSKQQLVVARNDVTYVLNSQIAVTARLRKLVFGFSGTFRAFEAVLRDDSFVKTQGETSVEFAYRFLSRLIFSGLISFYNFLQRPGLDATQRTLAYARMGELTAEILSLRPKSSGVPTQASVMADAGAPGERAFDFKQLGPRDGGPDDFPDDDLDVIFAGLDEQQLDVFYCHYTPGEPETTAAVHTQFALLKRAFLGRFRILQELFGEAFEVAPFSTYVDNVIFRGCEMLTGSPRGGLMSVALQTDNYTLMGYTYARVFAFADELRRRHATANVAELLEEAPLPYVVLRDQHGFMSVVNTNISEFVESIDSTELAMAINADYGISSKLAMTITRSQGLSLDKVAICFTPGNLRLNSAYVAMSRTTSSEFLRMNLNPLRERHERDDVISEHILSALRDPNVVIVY

`Oc1ccc(Nc2nc(O)c3[nH]cnc3n2)cc1` gave an inhibition in experiment [1] of 17%.

`Nc1nc(Cl)cc(Nc2ccc(Cl)c(Cl)c2)n1` gave an inhibition in experiment [2] of 98%. Moreover, the figures for the pIC50 in experiment [3], in experiment [4] and in experiment [5] were 5.06, 4.21 and 4.60, respectively.

Molecule `Oc1[nH]c(Nc2ccc(F)c(Cl)c2)nc2ncnc1-2` had an inhibition in experiment [1] of 96%. Take `OCCOCn1cnc2c(Cl)nc(Nc3cc(Cl)cc(Cl)c3)nc21`: the figures for the pIC50 in experiment [4] and in experiment [5] were 5.30 and 5.13, respectively. As to `O=c1[nH]c(Nc2cc(Cl)cc(Cl)c2)nc2nc[nH]c12`, the pIC50 in experiment [6] was 3.04.

In turn, `Nc1[nH]c(Nc2ccc(Cl)c(Cl)c2)nc2ncnc1-2` had an inhibition in experiment [2] of 94%. The pIC50 in experiment [4] was 4.12; in experiment [5], 4.82; in experiment [6], 3.07. In the case of `Nc1nc2c(ncn2COCCO)c(=O)[nH]1` [ACYCLOVIR], the pIC50 is 5.72 in experiment [4] and below 3.70 in experiment [5]. Consider `Nc1nc(Nc2cc(Cl)cc(Cl)c2)nc2c1ncn2COCCO`, for which the pIC50 in experiment [4] was 4.89; in experiment [5], 5.60. On to `Nc1nc(Nc2cc(Cl)cc(Cl)c2)cc(=O)[nH]1`, for which the negative logarithm of the IC50 (pIC50) in experiment [6] is 3.11.

In turn, `Nc1nc(Cl)cc(Nc2cc(Cl)cc(Cl)c2)n1` gave an inhibition in experiment [2] of 92%. Also, the pIC50 is 4.35 in experiment [4] and 4.64 in experiment [5].

Regarding `O=c1[nH]c(Nc2cc(Cl)cc(Cl)c2)nc2c1ncn2[C@H]1C[C@H](O)[C@@H](CO)O1`, the negative-log IC50 (pIC50) in experiment [4] is 3.72; in experiment [5], 4.49. Turning to `Nc1nc(Nc2cc(Cl)cc(Cl)c2)nc2nc[nH]c12`, the pIC50 in experiment [6] was 3.04.

As to `OC[C@H]1O[C@@H](n2cnc3c(Cl)nc(Nc4cc(Cl)cc(Cl)c4)nc32)C[C@@H]1O`, the pIC50 in experiment [4] was 4.64; in experiment [5], 5.57. In the same order, the values of `O=c1[nH]c(Nc2cc(Cl)cc(Cl)c2)nc2c1ncn2COC(CO)CO` are 4.04 and 4.64.

In the case of `Oc1cc(Nc2ccc(Cl)c(Cl)c2)nc(O)n1`, the inhibition in experiment [2] is 30%. Besides, the pIC50 in experiment [6] was below 2.70.

In experiment [2], `Oc1cc(Nc2cc(Cl)cc(Cl)c2)nc(O)n1` came in with an inhibition of 46%. For the same molecule, in experiment [6], the negative logarithm of the IC50 (pIC50) was below 2.70. With `O=c1[nH]c(Nc2cccc(C(F)(F)F)c2)nc2[nH]cnc12`, in experiment [1], the inhibition is 13%. Still for that read-out and setting: the value for `Oc1[nH]c(Nc2ccc3c(c2)CCC3)nc2ncnc1-2` was 0%.

Turning to `Nc1nc(O)cc(Nc2cc(Cl)cc(Cl)c2)n1`, the inhibition in experiment [2] was found to be 34%. `Cc1ccc(Nc2nc(O)c3[nH]cnc3n2)cc1` yielded an inhibition in experiment [1] of 0%.

Molecule `Oc1[nH]c(Nc2ccc(Br)cc2)nc2ncnc1-2` came in with an inhibition in experiment [1] of 40%. Still for that read-out and setting: the result for `Oc1[nH]c(Nc2ccccc2)nc2ncnc1-2` reads 0%. In experiment [2], `Nc1[nH]c(Nc2cc(Cl)cc(Cl)c2)nc2ncnc1-2` registered an inhibition of 93%. The pIC50 in experiment [4] is 4.16; in experiment [5] it was 4.68.

Consider `Nc1nc(O)cc(Nc2ccc(Cl)c(Cl)c2)n1`, for which the inhibition in experiment [2] was 44%. Besides, the negative-log IC50 (pIC50) in experiment [6] is 3.07. With `O=c1[nH]c(Nc2cc(Cl)cc(Cl)c2)nc2c1ncn2COCCO`, the pIC50 in experiment [4] is 4.84; in experiment [5] it was 4.63. Regarding `Oc1[nH]c(Nc2cc(Cl)cc(Cl)c2)nc2ncnc1-2`, the inhibition was determined as 94% in experiment [7] and 70% in experiment [1]. For the same molecule, the negative logarithm of the IC50 (pIC50) in experiment [4] and in experiment [5] was below 3.70 each time. With `Oc1[nH]c(Nc2ccc(F)c(F)c2)nc2ncnc1-2`, the inhibition in experiment [1] came out at 73%. `Nc1nc(Nc2cc(Cl)cc(Cl)c2)nc2c1ncn2[C@H]1C[C@H](O)[C@@H](CO)O1`: the pIC50 was 4.31 in experiment [4] and 6.40 in experiment [5].

As to `CCc1cccc(Nc2nc(O)c3[nH]cnc3n2)c1`, the inhibition in experiment [1] came to 42%. Take `Oc1[nH]c(Nc2ccc(F)cc2)nc2ncnc1-2`: in experiment [1], the inhibition worked out at 5%. Consider `Oc1[nH]c(Nc2ccc(Cl)c(Cl)c2)nc2ncnc1-2`, for which the pIC50 in experiment [8] is 4.23; in experiment [4] it was below 3.70; in experiment [5], 3.60; in experiment [6], 3.06. For the same molecule, the inhibition was 89% in experiment [7] and 98% in experiment [1]. Turning to `Oc1[nH]c(Nc2cccc(Cl)c2)nc2ncnc1-2`, in experiment [1], the inhibition worked out at 60%.

As to `Nc1nc(Nc2cc(Cl)cc(Cl)c2)nc2c1ncn2COC(CO)CO`, the values for the pIC50 in experiment [4] and in experiment [5] were 4.21 and 5.26, respectively.

A word on the inhibition: it is the drop in the measured response relative to a control, in per cent. The term pIC50 denotes −log10 of the IC50, conventionally taken in molar units.

Values taken from ChEMBL document CHEMBL1128737, “Inhibition of herpes simplex virus type 1 helicase-primase by (dichloroanilino)purines and -pyrimidines” (J Med Chem, 1995).
